Activity calls are given as the source filed them.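 The calls were made as follows: active = fold change inhibition above 1.5; inactive = the rest.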

For the assay, the system named is GAL4DBD-VP16 transactivation domain fusion (Human herpesvirus 1 VP16). The assay can be described thus: GAL4-VP16 transactivation inhibitors, late-stage follow-up, counter-screen for RORA inverse agonist project, cell-based, luminescence, HEK293T, powder samples (AID 463148). Conditions: HEK293T GAL4-VP16 UAS-luciferase, 18-24 h, at 10 µM, stronger effect = higher value. Summed up: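 Assay system: transfected HEK293T GAL4-VP16 UAS-luciferase reporter cells; Incubation: 20 h compound exposure after transfection; Measured by: luciferase luminescence; Read-out: fold change relative to DMSO wells; Control set: DMSO vehicle wells; Repeats: six replicates per compound, averaged.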
(Counterscreens check selectivity or assay interference.)
For `O=C(Nc1ccc(C(O)(C(F)(F)F)C(F)(F)F)cc1)c1ccc(F)cc1F`, the fold change inhibition was 1.68.
As to `O=C(Nc1ccc(C(O)(C(F)(F)F)C(F)(F)F)cc1)c1c(F)cccc1F`, the fold change inhibition is 1.05 (inactive).
Under `O=C(Nc1ccc(C(O)(C(F)(F)F)C(F)(F)F)cc1)c1ccc(F)cc1Cl` stands 1.01 (inactive); under `O=S(=O)(Nc1ccc(C(O)(C(F)(F)F)C(F)(F)F)cc1)c1cccs1`, 0.97 (inactive); under `O=C(Nc1ccc(C(O)(C(F)(F)F)C(F)(F)F)cc1)c1ccccc1C(F)(F)F`, 0.941 (inactive).
`O=C(Nc1ccc(C(O)(C(F)(F)F)C(F)(F)F)cc1)c1ccc(Cl)cc1`: the fold change inhibition was 1.27 (inactive).

(Values after PubChem BioAssay AID463148 (The Scripps Research Institute Molecular Screening Center, 2010).)
